Sampled rows, rich in hits. Any-hit rate of the full collection: about 2.3%.
Rpn11 inh – blocks the human proteasome subunit Rpn11; O00487; human 26S proteasome, Ub4-pepOG fluorescence polarization; 20S core pre-blocked with epoxomicin; inhibition, % at 20 µM; 360,000 compounds, 0.59% hits;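 active means inhibition at 20 µM, scaled to each plate's controls, above about 33%, limit read from the data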
Myeloid diff 2 – myeloid differentiation induction. ER-HoxA9 myeloid progenitors, lysozyme-GFP differentiation, flow cytometry. 360,000 compounds, 1% hits. calls only at 10 µM;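 active means normalized GFP-positive differentiation at or above the plate's own cutoff, the solvent-only control mean plus 3 SD; inconclusive means no clear call, values can overlap the other calls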;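 further: cells exposed to compound for four days before flow analysis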
CSN inh – CSN deneddylation inhibition | inhibition, % at 12.5 µM | Q92905 | 360,000 compounds, 0.38% hits | Purified CSN, SCF-Nedd8-OG deneddylation, fluorescence polarization | AID 651999;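 active means pattern-corrected inhibition above about 35%, with an unprinted fluorescence ratio check between 0.5 and 1.5, limit read from the data, passing the limit was not always enough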;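 further: 0% = enzyme with substrate and 100% = substrate without enzyme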
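Assay system: purified human Csn5 enzyme expressed in HEK293T cells; measure: % inhibition; also added: SCFSkp2-Nedd8OG substrate at 10 nM final; technique: fluorescence polarization; times: reaction 90 min, room temperature; medium: Tris buffer pH 7.5, NaCl, DTT, Tween-20, trehalose, ovalbumin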
HNF4A DNA FP – change in binding of human HNF4 alpha to DNA | P41235 | HNF4a-FITC DNA binding, fluorescence polarization, 1 h | activity change, % at 10 µM | 360,000 compounds, 0.3% hits | AID 1224865; in the data active means activity change above about 30%, passing the limit was not always enough
TPT1 inhibitor – C. albicans TPT1 enzyme inhibition; 300,000 compounds, 0.81% hits; recombinant caTPT1, FP RNA substrate dephosphorylation; inhibition, % at 5 µM; AID 1962;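 active means inhibition above the mean of all tested compounds plus 3 SD, set per screening campaign, cut at about 24% in these data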;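 further: plate controls were DMSO alone for no effect and ferristatin control at 100 nM for full effect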
Rpn11 inh conf – Rpn11 inhibition confirmation, single concentration | shares compounds with Rpn11 inh | 1,900 compounds, 29% hits | AID 602318 | inhibition, % at 20 µM | purified human 26S proteasome, Ub4-pepOG fluorescence polarization; proteasome pretreated with epoxomicin
MMP-2 counter-1 – blocks human MMP-2, flagging nonselective RPN11 hits; 1,900 compounds, 4% hits; AID 602330; recombinant MMP-2, FRET peptide cleavage fluorescence; inhibition, % at 20 µM; shares compounds with Rpn11 inh;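 further: human MMP-2 activated beforehand with APMA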
Thrombin FP – counter-screen for RPN11 inhibitors: inhibition of bovine thrombin. shares compounds with Rpn11 inh. bovine thrombin cleavage of Ub4-pepOG, fluorescence polarization. inhibition, % at 20 µM. 1,900 compounds, 13% hits. AID 602333;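 active means mean inhibition at least 40% at 20 µM, or signal 3 deviations below plate average, so some actives read negative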;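 further: plate controls were thrombin with DMSO for no effect and buffer wells lacking thrombin for full effect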
Target sequence (P00735 whole entry, looked up): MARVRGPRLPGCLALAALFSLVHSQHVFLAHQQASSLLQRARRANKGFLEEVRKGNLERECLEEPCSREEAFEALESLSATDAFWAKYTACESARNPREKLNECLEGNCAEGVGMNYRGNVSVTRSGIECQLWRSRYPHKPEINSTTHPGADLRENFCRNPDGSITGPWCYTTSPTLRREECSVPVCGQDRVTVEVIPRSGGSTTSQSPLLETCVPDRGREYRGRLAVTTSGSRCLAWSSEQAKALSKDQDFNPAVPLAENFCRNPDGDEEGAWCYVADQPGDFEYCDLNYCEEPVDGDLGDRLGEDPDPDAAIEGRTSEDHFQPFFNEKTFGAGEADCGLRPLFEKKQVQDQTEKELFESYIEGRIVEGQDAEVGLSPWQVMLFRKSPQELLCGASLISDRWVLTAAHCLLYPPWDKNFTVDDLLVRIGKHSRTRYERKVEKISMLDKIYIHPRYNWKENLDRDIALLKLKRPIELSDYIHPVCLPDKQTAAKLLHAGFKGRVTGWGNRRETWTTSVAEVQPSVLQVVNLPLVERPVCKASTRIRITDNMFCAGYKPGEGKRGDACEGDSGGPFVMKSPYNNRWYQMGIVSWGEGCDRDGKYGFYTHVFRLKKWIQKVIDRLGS
Myeloid diff – myeloid differentiation induction; calls only; 2,300 compounds, 2% hits; ER-HoxA9 myeloid progenitors, GFP/Mac1 double-positive flow; AID 651706; shares compounds with Myeloid diff 2;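 active means share of green or green-and-red cells above 9 and 9% in run 1 or 4 and 3% in run 2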
GFP autofluor – counter-screen for myeloid differentiation promoters: compound fluorescence; shares compounds with Myeloid diff 2; ER-HoxA9 myeloid progenitors, no estrogen, GFP autofluorescence flow cytometry; vehicle wells 0%, positive control 100%; fluorescence response, % (concentration not given with the values); 2,300 compounds, 7.4% hits; AID 651707;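 active means over 5% cells positive for green fluorescent reporter, or over 2% positive for both it and APC stain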;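 further: range taken on the double positive population between DMSO and positive control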
CSN5 deneddyl – validation of inhibitors of human CSN-mediated cullin deneddylation; inhibition, % at 16.6 µM; 540 compounds, 62% hits; Csn5 deneddylation of SCF-Nedd8OG, fluorescence polarization, 90 min; shares compounds with CSN inh; in the data active means inhibition above about 50%;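 further: 0% = DMSO with enzyme and 100% = no enzyme wells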
MMP-2 counter-2 – MMP-2 (human) inhibition, counter-screen for CSN hits; shares compounds with CSN inh; recombinant MMP-2, FRET substrate fluorescence, 60 min; inhibition, % at 16.6 µM; 540 compounds, 33% hits; AID 720655;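 active means corrected plate-normalized z-score of 5 or more, or -5 or less, or inhibition of 15% or more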;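 further: plate controls were DMSO wells with enzyme for no effect and buffer wells lacking MMP-2 for full effect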
Thrombin counter – blocks bovine thrombin in a CSN deneddylation counter-screen. AID 720656. shares compounds with CSN inh. bovine thrombin cleavage of Ub4-pepOG, fluorescence polarization. 540 compounds, 49% hits. inhibition, % at 16.6 µM;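 active means inhibition at or above a set limit, with a fluorescence interference ratio between 0.5 and a set maximum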
An asterisk follows results filed as active; i = inactive; u = inconclusive; x = no result shown; + = active, no number. Unless noted, no stated cut-off is given here; in the data, active means inhibition above about 40%; inactive means the rest.

SMILES | Rpn11 inh | Myeloid diff 2 | CSN inh | HNF4A DNA FP | TPT1 inhibitor | Rpn11 inh conf | MMP-2 counter-1 | Thrombin FP | CSN5 deneddyl | MMP-2 counter-2 | Thrombin counter | others
Cc1ccc(C(=O)NCc2ccccn2)cc1NC1=NC2CS(=O)(=O)CC2S1 (stereo not drawn) | 2 | i | -3 | 2 | 3 | x | x | x | x | x | x
CCOc1ccc(NC(=O)/C=C/c2ccc(OC)cc2)c([N+](=O)[O-])c1 | 48* | i | 16 | 24 | 7 | -16 | -26 | -20 | x | x | x | Myeloid diff=i;GFP autofluor=0
CCO/C=C1/C(=O)N(c2ccc(OC)cc2)C(=O)c2ccccc21 | 12 | i | 12 | 4 | 1 | x | x | x | x | x | x
Cc1ccc2[nH]c(=O)c(CN(CCc3ccccc3)C(c3nnnn3Cc3ccco3)C(C)C)cc2c1 (stereo not drawn) | 57* | i | 38* | 9 | 15 | 24 | 9 | 2 | 88* | 1 | 14
CC1CC(=O)N(CCc2ccccc2)C(=O)C1 | -3 | i | 1 | 4 | x | x | x | x | x | x | x
CN1CCc2c(sc(/N=C/c3c[nH]c4ccccc34)c2C(N)=O)C1 | 114* | + | 115* | 32 | 2 | 3 | -25 | 4 | x | x | x | Myeloid diff=i;GFP autofluor=0
CCC1c2ccccc2C(=O)C1C(N)=O (stereo not drawn) | -7 | i | -2 | -1 | x | x | x | x | x | x | x
Cc1cc2c(=Cc3ccc(N(C)C)cc3)c3ccccc3n2[n+]1C | 177* | x | 86* | 195 | x | 135* | -11 | 145* | 44 | -22 | 60*
Cc1[nH]c2ccccc2c1C(=O)COC(=O)c1ccc([N+](=O)[O-])s1 | 3 | i | 1 | -2 | 1 | x | x | x | x | x | x | Myeloid diff=i;GFP autofluor=1
O=C(CSc1nc(-c2ccc(F)cc2)nc2c1Cc1ccccc1O2)Nc1cccc(C(=O)O)c1 | + | i | 43* | -87 | x | 0 | 2 | 82* | 6 | 30* | 6
Cc1ccccc1S(=O)(=O)NC(=O)C1(C)CCN1C(=O)CCc1cccs1 (stereo not drawn) | -2 | i | 2 | 1 | x | x | x | x | x | x | x
CN(Cc1nc(-c2cnccn2)no1)C1CC(C)(C)NC(C)(C)C1 | 2 | i | -5 | -4 | -3 | x | x | x | x | x | x | Myeloid diff=i;GFP autofluor=0
CCN1CCN(c2ccc(NC(=O)c3ccc(Br)o3)cc2)CC1 | -1 | i | -2 | 2 | x | x | x | x | x | x | x
CN(C)c1ccc(C=c2c3cc(O)ccc3n3c2cc(-c2ccccc2)[n+]3C)cc1 | 168* | + | 138* | 161 | x | 177* | 109* | 155* | -60 | 100* | 68*
Cc1ccc(-c2nc(Nc3cccc(O)c3)c3ccccc3n2)cc1 | 2 | i | 5 | 3 | 1 | x | x | x | x | x | x
Cc1ccc(NC(=O)CSc2ncnc3ccccc23)cc1S(=O)(=O)N1CCCCCC1 | 43* | + | 0 | 2 | 3 | 22 | 50* | -14 | x | x | x | Myeloid diff=i;GFP autofluor=0
O=[N+]([O-])c1ccc(N/N=C/c2sc(N3CCOCC3)nc2-c2ccccc2)c(S(=O)(=O)Nc2ccccc2Cl)c1 | 69* | i | 51* | 60* | x | 55* | -2 | 46* | 83* | -4 | 36*
CC1(C)CC(=O)C2=C(C1)OC(=O)CC2c1cccs1 (stereo not drawn) | 5 | i | 8 | -3 | -2 | x | x | x | x | x | x
COc1cc2sc3cc(NCC[C@@H]4CCCN4C)ccc3c(=O)c2cc1OC | 57* | u | 36* | 21 | x | -4 | 17 | 1 | 109* | 8 | -15
O=C(COC(=O)Cc1n[nH]c(=O)c2ccccc12)Nc1c(Br)cc([N+](=O)[O-])cc1Br | 0 | i | -5 | -2 | x | x | x | x | x | x | x
CCN(CC)CCOC(=O)c1ccc(N/C=C(/C#N)c2nc(-c3cc4ccccc4oc3=O)cs2)cc1 | 82* | i | 119* | 161 | x | 52* | i | 60* | -62 | -267* | 21*
CC(/C=C/c1ccc(N(C)C)cc1)=N/N=C1/NC(=O)CC(C(=O)Nc2ccc(Cl)cc2)S1 (stereo not drawn) | 65* | + | 7 | 29 | 19 | 89* | 23 | 87* | x | x | x | Myeloid diff=i;GFP autofluor=0
O=C(N/N=C/c1sc(=O)n(Cc2ccc(Br)cc2)c1Cl)c1ccco1 | 148* | u | 42* | 21 | 15 | -24 | 48* | 38 | 47 | 54* | 14
COc1ccc(N2CCN(Cc3nc4sc(C)c(C)c4c(=O)[nH]3)CC2)cc1 | 14 | x | 5 | 7 | 4 | x | x | x | x | x | x
CC1(Cc2ccccc2Cl)C(=O)Nc2c(Cl)ccc(Cl)c21 (stereo not drawn) | -6 | i | 1 | 0 | x | x | x | x | x | x | x
SMILES | Rpn11 inh | Myeloid diff 2 | CSN inh | HNF4A DNA FP | TPT1 inhibitor | Rpn11 inh conf | MMP-2 counter-1 | Thrombin FP | CSN5 deneddyl | MMP-2 counter-2 | Thrombin counter | others
O=C(c1cc(C2CC2)nn1-c1ccccc1)N1CCN(S(=O)(=O)c2c(F)cccc2F)CC1 | -9 | i | 4 | -5 | x | x | x | x | x | x | x
O=c1[nH]c(Cc2ccccc2)nc2scc(-c3ccccc3)c12 | 1 | i | -1 | 1 | -1 | x | x | x | x | x | x
CCOC(=O)c1sc2nc3c(SCCC(=O)O)cc(C(=O)c4cc(OC)ccc4O)cn3c(=O)c2c1C | 163* | + | 104* | -1 | x | 80* | 31 | 8 | 87* | 14 | 2
CCS(=O)(=O)C1=NN2C(=N)/C(=C\c3ccc(SCc4ccco4)o3)C(=O)N=C2S1 | + | i | 116* | 32 | x | 122* | 11 | 49* | -5 | 14 | 54*
CN(CCOc1ccc(Cl)c(Cl)c1)Cc1ccccc1 | -1 | i | 8 | 2 | -2 | x | x | x | x | x | x
N#Cc1c(NC(=O)c2ccc(Br)o2)n(-c2ccccc2)c2nc3ccccc3nc12 | 58* | + | 39* | 88* | 13 | 6 | -33 | -14 | 94* | 6 | 2 | Myeloid diff=i;GFP autofluor=0
Cc1ccccc1CN(c1ccc(C(=O)Nc2ccccc2C(=O)NCc2ccco2)cc1)S(C)(=O)=O | 3 | i | 2 | 2 | 2 | x | x | x | x | x | x | Myeloid diff=i;GFP autofluor=0
